Sampled rows, rich in hits. Any-hit rate of the full collection: about 2.6%.
SENP7 block: SENP7 protease inhibition. Q9BQF6. recombinant SENP7, Z-RLRGG-aminoluciferin luminescence, 40 min. inhibition, % at 5 µM. 330,000 tested, 1.5% active. AID 434973;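 active = inhibition above about 50% at the single test dose, limit read from the data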;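 note: plate controls were DMSO with enzyme for no effect and no enzyme buffer wells for full effect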
Target sequence (Q9BQF6 706-1050 limits assumed): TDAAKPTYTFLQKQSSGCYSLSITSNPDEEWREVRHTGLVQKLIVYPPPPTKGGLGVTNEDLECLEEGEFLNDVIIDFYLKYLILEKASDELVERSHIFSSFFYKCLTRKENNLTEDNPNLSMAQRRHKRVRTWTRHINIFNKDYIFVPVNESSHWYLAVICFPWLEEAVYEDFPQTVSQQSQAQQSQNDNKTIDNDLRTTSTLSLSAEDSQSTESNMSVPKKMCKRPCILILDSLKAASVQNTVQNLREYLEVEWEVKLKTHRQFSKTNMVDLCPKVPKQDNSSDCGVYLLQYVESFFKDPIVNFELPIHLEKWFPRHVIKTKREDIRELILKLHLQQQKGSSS
SENP1 inh: SENP1 (human) catalytic domain inhibition; AID 624204; 360,000 tested, 0.21% active; recombinant SENP1 catalytic domain, CyPet-SUMO1-YPet FRET cleavage; inhibition, % at 10 µM;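 active = inhibition at least 30% at 10 µM, raw YFP signal under a set limit, fluorescence ratio 0.5 to 1.5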;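 note: 0% = enzyme with DMSO and 100% = no enzyme wells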
Target sequence (Q9P0U3 419-644 limits assumed): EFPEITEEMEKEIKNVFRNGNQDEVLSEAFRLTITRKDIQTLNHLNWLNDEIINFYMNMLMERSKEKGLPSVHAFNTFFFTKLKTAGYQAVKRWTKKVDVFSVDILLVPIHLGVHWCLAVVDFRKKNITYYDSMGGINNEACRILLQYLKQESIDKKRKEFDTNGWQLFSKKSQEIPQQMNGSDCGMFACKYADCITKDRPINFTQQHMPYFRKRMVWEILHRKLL
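Material – human SENP1 catalytic domain · Input – SENP1 enzyme, 20 pM final · Compound dosing – single concentration of 10 µM compound, 0.5% DMSO final · Timing – enzyme reaction for 50 min at room temperature, dark · Measured by – FRET fluorescence in CFP and YFP emission channels · Control set – no-enzyme wells low, DMSO-plus-enzyme wells high control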
SENP8 block-1: SENP8 protease inhibition; Q96LD8; 330,000 tested, 1.2% active; inhibition, % at 10 µM; purified SENP8, Z-RLRGG-aminoluciferin cleavage, luminescence; in the data active = inhibition above about 50%
SENP6 inh: SENP6 protease inhibition; Recombinant SENP6 catalytic domain, aminoluciferin luminescence; inhibition, % at 10 µM; 330,000 tested, 1.8% active; AID 2599;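 active = inhibition above about 50% at the single tested dose, limit read from the data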;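 note: plate controls were DMSO wells with enzyme for no effect and DMSO wells lacking enzyme for full effect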
SENP8 block-2: SENP8 (human) protease inhibition; Q96LD8; recombinant SENP8, Nedd8 substrate fluorescence; inhibition, % at 20 µM; 360,000 tested, 0.64% active; AID 602440; in the data active = inhibition mostly above about 40%, no sharp cut-off; inactive = mostly below about 27%
UCH37 inh: human UCH37 deubiquitinating enzyme inhibition | purified proteasome/UCH37, Ub-AMC cleavage fluorescence | inhibition, % (concentration not given with the values) | 330,000 tested, 0.33% active | AID 588478 | Q9Y5K5;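 active = mean inhibition over replicate wells above about 20%, limit read from the data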;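 note: 0% = compound-free wells with enzyme and 100% = wells lacking proteasome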
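assay system = human UCH37 enzyme supplied as purified proteasome complex | amount = proteasome at 0.15 nM in the dispensed enzyme solution | schedule = 30 min compound-proteasome preincubation then 25 min substrate reaction, room temperature | measured by = fluorescence, ex 355 nm, em 460 nm | benchmarks = no-proteasome wells (full inhibition) and compound-free wells (no inhibition)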
* marks the source's active call; other numbers are inactive results; / = not tested or not shown.

SMILES	SENP7 block	SENP1 inh	SENP8 block-1	SENP6 inh	SENP8 block-2	UCH37 inh
CC(C)(C)c1csc(NC(=O)c2ccc(Br)o2)n1	-11	0	-12	-15	-16	1
CCNC1=C(Cl)C(=O)c2ccccc2C1=O	30	1	15	41	94*	-1
COc1cc(C2C=C(Nc3ccccc3)C(=O)N2c2ccccc2)ccc1O (centres undefined)	9	-82	6	6	-163	3
CCN=c1scc(-c2cccs2)n1N=Cc1cc(OC)ccc1O	/	/	/	/	/	7
O=C(Nc1ccccc1)Nc1ccc2nnsc2c1	63*	-1	42	54*	-4	2
CCOc1cc(C=NNC(=O)c2ccncc2)ccc1OC(=O)c1ccc([N+](=O)[O-])cc1	/	/	/	/	/	2
CCOc1ccc(C(=O)Nc2cc(NC(=O)c3ccc(OCC)c(Cl)c3)cc(C(=O)O)c2)cc1Cl	5	-1	3	-7	3	-7
O=C(NCCC1=CCCCC1)C1CCN(S(=O)(=O)c2cnc[nH]2)CC1	8	-1	3	7	9	20*
CC(C)c1ccc(C2CC(=O)N3CN(C)CSC3=C2C#N)cc1 (centres undefined)	-10	-15	4	17	-26	/
CC12CCC(/C(=C/NNc3ccc([N+](=O)[O-])cc3[N+](=O)[O-])C1=O)C2(C)C (centres undefined)	/	4	/	/	30*	/
O=c1/c(=C/c2ccccn2)sc2nc3ccccc3n12	98*	23	79*	84*	-42	/
CN1/C(=C/C=Nn2cnnc2)C(C)(C)c2ccccc21	/	/	/	/	/	-1
CC(=O)CSc1ccc(-c2nc3cc(C)c(C)cc3[nH]2)cn1	29	-4	18	34	-421	-18
Cc1ccccc1-c1n[nH]c(=S)n1N=C/C=C/c1ccco1	/	/	/	/	/	10
COc1cccc(C(=O)NCCC2=CCCCC2)c1	10	2	-19	10	16	25*
NC(=S)n1[nH]c(-c2ccc([N+](=O)[O-])cc2)c(N=Nc2ccc(O)cc2)c1=O	7	12	19	-7	34	3
Cc1cc(/C=N/NC(=O)c2cccc([N+](=O)[O-])c2)c(C)n1-c1ccc(Cl)cc1Cl	4	-1	-2	0	52*	/
CC1(C)CCC(=O)N2CC[C@H]3C[C@H](OC(=O)Nc4ccc5c(c4)OCO5)C[C@@H]1[C@H]32	-9	0	2	-15	6	5
CC(CC(=O)N1CCCC1)=NNC(=O)c1cc2ccccc2cc1O	/	/	/	/	/	1
N/C(=N\OC(=O)c1cccc(Br)c1)c1ccccn1	98*	0	86*	96*	3	3
O=C(Oc1ccc[nH]c1=O)c1ccc(F)cc1	/	1	/	/	16	/
COc1cccc(NC2=C(NCCO)C(=O)c3ccccc3C2=O)c1	6	0	23	20	54*	14
O=C(COC(=O)c1ccc([N+](=O)[O-])o1)NCCCc1ccccc1	17	-21	21	13	-5	20*
CC(=O)Nc1ccc(NC2=CC(=O)c3ccccc3C2=O)cc1	6	1	-4	13	-6	8
O=C1c2cccc(Sc3ccccc3)c2C(=O)c2c(Sc3ccccc3)cccc21	-1	2	12	10	52*	9
SMILES	SENP7 block	SENP1 inh	SENP8 block-1	SENP6 inh	SENP8 block-2	UCH37 inh
Cc1cc(/C=N/Nc2nc(N)ncc2[N+](=O)[O-])c(C)n1-c1ccccc1F	95*	/	95*	102*	/	/
Clc1ccc(OCc2nc3ccccc3[nH]2)cc1	82*	3	56*	72*	-3	0
CCOc1ccc(CCNC(=O)CCS(=O)(=O)c2ccc(OC)cc2)cc1OCC	2	2	2	2	13	30*
O=c1[nH]c(CCl)nc2cc(-c3ccc(F)cc3)sc12	47	-2	79*	89*	-2	/
Nc1nonc1-n1nnc(C(=O)NN=Cc2cc(Br)ccc2O)c1CSC1=NCCS1	/	/	/	/	/	-6
CCOC(=O)N1CCC(N2C(=O)c3ccc(C(=O)Nc4ccc(OC)c(OC)c4)cc3C2=O)CC1	-3	2	5	14	13*	4
CCOC(=O)c1c(C)[nH]c(C(=O)NN=Cc2cc([N+](=O)[O-])ccc2O)c1C	/	/	/	/	/	8
CC(=NNC(=O)Cc1cccn1C)c1ccco1	/	/	/	/	/	0
O=C(C(=O)c1ccc(O)cc1)c1ccccc1	10	3	1	-31	18	8
CC1OC(CC(=O)O)CC2=C1C(=O)c1c(O)cccc1C2=O (centres undefined)	/	0	/	/	89*	/
Cc1cc(C)c(C#N)c(SCC(=O)c2ccccc2)n1	11	-17	-1	-9	17	2
O=C1C(=O)c2ccc(-c3ccccc3)cc2-c2ccccc21	91*	0	58*	89*	100*	-88
CC(=NNC(=O)CSc1nc(C)cc(C)n1)c1ccc2c(c1)OCCO2	/	/	/	/	/	6
c1ccc(-c2ccccc2-c2nc(-c3cccnc3)no2)cc1	-2	-2	-9	-4	13	1
COc1ccc(N2CCN(CCCNC(=O)CCCn3c(=O)[nH]c4ccsc4c3=O)CC2)cc1	-4	-2	3	-2	10	0
CCCCC(C)=NNC(=O)c1cn(-c2ccccc2)nc1-c1ccccc1	/	/	/	/	/	3
O=[N+]([O-])c1ccc(C=NNC2=NS(=O)(=O)c3ccccc32)cc1	/	/	/	/	/	7
C/C(=N\NC(=O)c1cc(Cl)ccc1O)c1ccc(Br)s1	49	-3	74*	79*	-168	/
Cc1cccc(N/N=C/c2ccc(O)c(O)c2O)c1	8	-1	28	10	67*	/
CN(C)c1ccc(Cc2ccc(N(C)C)cc2)cc1	/	3	/	/	30*	3
Cc1cc(C)n2[nH]c(=O)c(N=Nc3cccc(C(F)(F)F)c3)c2n1	-5	2	-9	-14	53*	6
O=[N+]([O-])c1ccc(N/N=C/c2ccc(O)c(O)c2O)c(S(=O)(=O)N2CCOCC2)c1	16	7	15	38	90*	/
CCCNC(=O)C(Cc1cccc(Cl)c1)NC(=O)c1ccc(C#N)cc1 (centres undefined)	5	1	-11	-8	18	27*
CCOC(=O)NN=Cc1ccc(OC/C=C/c2ccccc2)cc1	/	/	/	/	/	3
COc1ccc(C=NN=C2SC(CC(=O)O)C(=O)N2c2ccccc2)cc1 (centres undefined)	/	/	/	/	/	6
Cc1ccccc1C(=O)Nc1ccc2c(c1)CCCN2C(=O)c1cccs1	31	2	38	45	13	5
CCc1ccc2[nH]c(O)c(N=NC3=NC(=O)CS3)c2c1	-2	2	-2	-16	27*	9

Screening results from PubChem BioAssay.
